Assay results taken from ChEMBL document CHEMBL1131460, “2-substituted (2SR)-2-amino-2-((1SR,2SR)-2-carboxycycloprop-1-yl)glycines as potent and selective antagonists of group II metabotropic glutamate receptors. 2. Effects of aromatic substitution, pharmacological characterization, and bioavailability” (J Med Chem, 1998).

What was measured:
[1] = target: T1, Metabotropic glutamate receptor 3 (Homo sapiens, UniProt Q14832); experiment: Effect on 1S,3R-ACPD-induced inhibition of forskolin stimulated cyclic-AMP in RGT cells expressing human Metabotropic glutamate receptor 3; type: functional, cell-based
T1 sequence (Q14832 whole entry): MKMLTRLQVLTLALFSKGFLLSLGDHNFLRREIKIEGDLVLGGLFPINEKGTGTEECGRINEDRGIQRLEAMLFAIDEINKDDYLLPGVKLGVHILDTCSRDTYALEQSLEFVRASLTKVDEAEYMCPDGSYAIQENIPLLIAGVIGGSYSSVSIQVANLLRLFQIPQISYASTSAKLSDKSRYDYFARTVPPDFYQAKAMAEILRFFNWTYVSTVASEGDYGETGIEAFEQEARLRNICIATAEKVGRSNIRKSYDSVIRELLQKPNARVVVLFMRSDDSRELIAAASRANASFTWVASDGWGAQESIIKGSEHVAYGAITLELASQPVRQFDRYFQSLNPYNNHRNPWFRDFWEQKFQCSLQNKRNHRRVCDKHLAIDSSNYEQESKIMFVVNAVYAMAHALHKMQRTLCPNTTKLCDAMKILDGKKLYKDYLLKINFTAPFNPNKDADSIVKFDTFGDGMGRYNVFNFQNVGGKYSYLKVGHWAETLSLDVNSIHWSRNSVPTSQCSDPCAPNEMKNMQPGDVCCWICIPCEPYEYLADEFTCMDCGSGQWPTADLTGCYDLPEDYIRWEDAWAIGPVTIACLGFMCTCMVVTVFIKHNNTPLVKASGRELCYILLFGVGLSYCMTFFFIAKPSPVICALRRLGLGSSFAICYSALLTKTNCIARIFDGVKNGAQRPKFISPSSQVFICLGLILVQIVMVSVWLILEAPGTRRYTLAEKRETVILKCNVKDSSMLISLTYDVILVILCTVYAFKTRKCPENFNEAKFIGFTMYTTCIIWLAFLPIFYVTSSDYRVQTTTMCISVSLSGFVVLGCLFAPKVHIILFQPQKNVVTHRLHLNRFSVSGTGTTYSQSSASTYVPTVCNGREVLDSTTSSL

[2] = Binding affinity for Group II Metabotropic glutamate receptor was measured using [3H]glutamate in rat forebrain membranes; type: cell membranes, Membrane
Procedure, shortened: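 ACPD-sensitive [³H]glutamate binding to group II mGluRs in rat forebrain membranes, reported as IC50. Most values are single-point determinations; others are averages of two or three determinations. Values in parentheses are percent radioligand displacement at 1 μM.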

[3] = target: T2, Metabotropic glutamate receptor 2 (Homo sapiens, UniProt Q14416); experiment: Effect on 1S,3R-ACPD-induced inhibition of forskolin stimulated cyclic-AMP in RGT cells expressing human Metabotropic glutamate receptor 2; type: functional, cell-based
T2 sequence (Q14416 whole entry): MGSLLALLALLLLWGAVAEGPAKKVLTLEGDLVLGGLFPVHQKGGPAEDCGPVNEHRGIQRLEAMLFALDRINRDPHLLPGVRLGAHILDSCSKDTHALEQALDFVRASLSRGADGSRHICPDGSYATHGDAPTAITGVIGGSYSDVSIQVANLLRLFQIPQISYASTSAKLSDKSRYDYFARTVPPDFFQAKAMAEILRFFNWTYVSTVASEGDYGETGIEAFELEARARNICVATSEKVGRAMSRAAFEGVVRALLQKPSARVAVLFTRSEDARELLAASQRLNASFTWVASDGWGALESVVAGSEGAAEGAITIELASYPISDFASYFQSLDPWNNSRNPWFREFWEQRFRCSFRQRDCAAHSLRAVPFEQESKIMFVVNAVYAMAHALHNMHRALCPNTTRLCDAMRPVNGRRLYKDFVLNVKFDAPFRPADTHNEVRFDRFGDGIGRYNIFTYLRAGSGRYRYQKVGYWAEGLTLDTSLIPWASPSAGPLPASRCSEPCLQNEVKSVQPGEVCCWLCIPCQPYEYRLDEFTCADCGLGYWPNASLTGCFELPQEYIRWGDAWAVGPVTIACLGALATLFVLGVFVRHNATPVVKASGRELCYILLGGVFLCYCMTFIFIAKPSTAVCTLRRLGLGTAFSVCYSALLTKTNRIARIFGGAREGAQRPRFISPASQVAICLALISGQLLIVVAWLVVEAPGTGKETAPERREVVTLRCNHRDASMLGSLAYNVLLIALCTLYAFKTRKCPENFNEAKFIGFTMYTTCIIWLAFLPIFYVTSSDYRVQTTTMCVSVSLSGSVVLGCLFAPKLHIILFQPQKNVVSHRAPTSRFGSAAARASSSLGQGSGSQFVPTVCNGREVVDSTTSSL

[4] = target: T1, Metabotropic glutamate receptor 3; experiment: Compound was tested its ability to block 1S,3R-ACPD-induced inhibition of forskolin stimulated cyclic-AMP in RGT cells transfected with human Metabotropic glutamate receptor 3; Agonist; type: functional, cell-based
Procedure, shortened: (§1)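 RGT cells transfected with human mGluR2 or mGluR3 were used. Forskolin-stimulated cyclic AMP was inhibited by (1S,3R)-ACPD, and compounds were tested for antagonism of this inhibition, giving IC50.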

[5] = target: T2, Metabotropic glutamate receptor 2; experiment: Compound was tested its ability to block 1S,3R-ACPD-induced inhibition of forskolin stimulated cyclic-AMP in RGT cells transfected with human Metabotropic glutamate receptor 2; Agonist; type: functional, cell-based; procedure, shortened: as §1

| IC50 [2] [nM] | Structure (SMILES) | also measured |
| --- | --- | --- |
| 77 | NC(CCc1cccc(C(=O)O)c1)(C(=O)O)[C@H]1C[C@@H]1C(=O)O (some centres undefined) | IC50 [1]: 80 nM; IC50 [3]: 1800 nM |
| 4200 | N[C@](CC1c2ccccc2Oc2ccccc21)(C(=O)O)C1C[C@H]1C(=O)O (stereo in doubt; 174) |  |
| 170 | COc1ccc(OC)c(CC[C@](N)(C(=O)O)C2C[C@@H]2C(=O)O)c1 (some centres undefined) |  |
| 140 | N[C@@](CCc1cccc(C(F)(F)F)c1)(C(=O)O)C1C[C@@H]1C(=O)O (some centres undefined) | IC50 [1]: 420 nM; IC50 [3]: 220 nM |
| 1500 | N[C@@](CCc1ccc(-c2ccccc2)cc1)(C(=O)O)C1C[C@@H]1C(=O)O (some centres undefined) |  |
| 590 | Cc1ccc(CC[C@](N)(C(=O)O)C2C[C@@H]2C(=O)O)cc1 (some centres undefined) |  |
| 570 | CCCc1cccc(CC[C@](N)(C(=O)O)C2C[C@@H]2C(=O)O)c1 (some centres undefined) |  |
| 89 | Cc1cccc(CC[C@](N)(C(=O)O)C2C[C@@H]2C(=O)O)c1 (stereo in doubt; 104) |  |
| 130 | N[C@@](CCc1cccc(F)c1F)(C(=O)O)C1C[C@@H]1C(=O)O (some centres undefined) |  |
| 34 | N[C@@](CCc1ccc(F)c(F)c1)(C(=O)O)C1C[C@@H]1C(=O)O (some centres undefined) |  |
| 69 | N[C@@](CCc1cccc(Br)c1)(C(=O)O)C1C[C@@H]1C(=O)O (some centres undefined) |  |
| 29 | N[C@@](CCc1cc(Cl)cc(Cl)c1)(C(=O)O)C1C[C@@H]1C(=O)O (some centres undefined) |  |
| 360 | N[C@@](CCc1ccccc1Oc1ccccc1)(C(=O)O)C1C[C@@H]1C(=O)O (some centres undefined) |  |
| 94 | COc1cccc(CC[C@](N)(C(=O)O)C2C[C@@H]2C(=O)O)c1 (some centres undefined) | IC50 [1]: 160 nM; IC50 [3]: 430 nM |
| 470 | N[C@@H](C(=O)O)C1C[C@@H]1C(=O)O (some centres undefined) | IC50 [4]: Agonist; IC50 [5]: Agonist |
| 110 | CS(=O)(=O)c1cccc(CC[C@](N)(C(=O)O)C2C[C@@H]2C(=O)O)c1 (some centres undefined) [listing 1 of 2 here] | IC50 [1]: 180 nM; IC50 [3]: 190 nM |
| 220 | N[C@@](CCc1ccc(Cl)cc1Cl)(C(=O)O)C1C[C@@H]1C(=O)O (some centres undefined) |  |
| 35 | N[C@](CC(c1ccccc1)c1ccccc1)(C(=O)O)[C@H]1C[C@@H]1C(=O)O | IC50 [1]: 170 nM; IC50 [3]: 220 nM |
| 12 | Cc1cccc(CC[C@](N)(C(=O)O)C2C[C@@H]2C(=O)O)c1 (stereo in doubt; 180) |  |
| 460 | COc1ccc(CC[C@](N)(C(=O)O)C2C[C@@H]2C(=O)O)cc1OC (some centres undefined) |  |
| 150 | N[C@@](CCc1cccc(O)c1)(C(=O)O)C1C[C@@H]1C(=O)O (some centres undefined) | IC50 [1]: 260 nM; IC50 [3]: 1000 nM |
| 410 | N[C@@](CCc1ccc(Cl)cc1)(C(=O)O)C1C[C@@H]1C(=O)O (some centres undefined) |  |
| 290 | N[C@@](CCc1cc(F)ccc1F)(C(=O)O)C1C[C@@H]1C(=O)O (some centres undefined) |  |
| 1400 | COc1ccc(CC[C@](N)(C(=O)O)C2C[C@@H]2C(=O)O)cc1 (some centres undefined) |  |
| 510 | N[C@@](CCc1cccc(-c2ccccc2)c1)(C(=O)O)C1C[C@@H]1C(=O)O (some centres undefined) |  |
| 320 | NC(CCc1ccccc1)(C(=O)O)[C@H]1C[C@@H]1C(=O)O (some centres undefined) |  |
| 220 | N[C@@](CCc1cccc(Oc2ccccc2)c1)(C(=O)O)C1C[C@@H]1C(=O)O (some centres undefined) |  |
| 710 | N[C@@](CCc1c(Cl)cccc1Cl)(C(=O)O)C1C[C@@H]1C(=O)O (some centres undefined) |  |

| IC50 [2] [nM] | Structure (SMILES) | also measured |
| --- | --- | --- |
| 63 | N[C@@](CCc1ccc(F)cc1F)(C(=O)O)C1C[C@@H]1C(=O)O (some centres undefined) |  |
| 370 | N[C@@](CCc1c(F)c(F)c(F)c(F)c1F)(C(=O)O)C1C[C@@H]1C(=O)O (some centres undefined) |  |
| 220 | N[C@@](CCc1ccccc1O)(C(=O)O)C1C[C@@H]1C(=O)O (some centres undefined) |  |
| 570 | Cc1ccccc1CC[C@](N)(C(=O)O)C1C[C@@H]1C(=O)O (some centres undefined) |  |
| 170 | COc1ccccc1CC[C@](N)(C(=O)O)C1C[C@@H]1C(=O)O (some centres undefined) |  |
| 67 | N[C@@](CCc1ccc(Cl)c(Cl)c1)(C(=O)O)C1C[C@@H]1C(=O)O (some centres undefined) |  |
|  | NC(CC(c1ccccc1)c1ccccc1)(C(=O)O)[C@@H]1C[C@H]1C(=O)O (single isomer, unassigned) | Displacement ([2]; Membrane): 0% |
| 480 | N[C@@](CCc1ccccc1C(F)(F)F)(C(=O)O)C1C[C@@H]1C(=O)O (some centres undefined) |  |
|  | Nc1cccc(CC[C@](N)(C(=O)O)C2C[C@@H]2C(=O)O)c1 (some centres undefined) | IC50 [1]: 200 nM; IC50 [3]: 3100 nM |
| 2000 | N[C@@](CC(c1ccccc1)c1ccccc1)(C(=O)O)[C@H]1C[C@@H]1C(=O)O |  |
| > 10000 | N[C@@](CCc1cccc(C2CCCC2)c1)(C(=O)O)C1C[C@@H]1C(=O)O (some centres undefined) |  |
| > 10000 | CC(C)(C)c1cccc(CC[C@](N)(C(=O)O)C2C[C@@H]2C(=O)O)c1 (some centres undefined) |  |
| 160 | N[C@@](CCc1cccc(F)c1)(C(=O)O)C1C[C@@H]1C(=O)O (some centres undefined) |  |
| 260 | N[C@@](CCc1ccccc1Cl)(C(=O)O)C1C[C@@H]1C(=O)O (some centres undefined) |  |
| 370 | N[C@@](CCc1ccc(C(=O)O)cc1)(C(=O)O)C1C[C@@H]1C(=O)O (some centres undefined) |  |
| 22 | N[C@@](CCc1ccc(F)cc1)(C(=O)O)C1C[C@@H]1C(=O)O (some centres undefined) | IC50 [1]: 210 nM; IC50 [3]: 180 nM |
| 110 | COc1cc(CC[C@](N)(C(=O)O)C2C[C@@H]2C(=O)O)cc(OC)c1 (some centres undefined) |  |
| 100 | N[C@@](CCc1cccc(Cl)c1)(C(=O)O)C1C[C@@H]1C(=O)O (some centres undefined) | IC50 [1]: 180 nM; IC50 [3]: 180 nM |
| 21 | N[C@@](CCc1cc(F)cc(F)c1)(C(=O)O)C1C[C@@H]1C(=O)O (some centres undefined) |  |
| 410 | CSc1cccc(CC[C@](N)(C(=O)O)C2C[C@@H]2C(=O)O)c1 (some centres undefined) |  |
| 2400 | CS(=O)(=O)c1cccc(CC[C@](N)(C(=O)O)C2C[C@@H]2C(=O)O)c1 (some centres undefined) [listing 2 of 2 here] |  |
| 680 | N[C@@](CCc1ccc(Br)cc1)(C(=O)O)C1C[C@@H]1C(=O)O (some centres undefined) |  |
| 860 | N[C@](CC1c2ccccc2Oc2ccccc21)(C(=O)O)C1C[C@H]1C(=O)O (stereo in doubt; 173) |  |
| 300 | N[C@@](CCc1ccc(O)cc1)(C(=O)O)C1C[C@@H]1C(=O)O (some centres undefined) |  |
| 310 | N[C@@](CCc1ccccc1F)(C(=O)O)C1C[C@@H]1C(=O)O (some centres undefined) |  |
| 530 | N[C@@](CC1c2ccccc2Oc2ccccc21)(C(=O)O)[C@H]1C[C@@H]1C(=O)O |  |
| 4900 | COc1cccc(CC[C@](N)(C(=O)O)C2C[C@@H]2C(=O)O)c1OC (some centres undefined) |  |
